# Assay results reported in ChEMBL document CHEMBL1147099, “In vitro and in vivo antibacterial activities of heteroaryl isothiazolones against resistant gram-positive pathogens” (Antimicrob Agents Chemother, 2007).
# Legend:
# [1] = Cmax in mouse at 50 mg/kg, sc; format: ADME, organism-based; parameters: dose 50 mg/kg, route subcutaneous; conditions: in vivo
# How it was run: (§1)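 Fasted mice given one subcutaneous dose (20 or 50 mg/kg); blood taken from groups of three at 0.08, 0.25, 0.5, 1, 2, 4, 8, 24 h. Plasma protein-precipitated with cold acetonitrile plus internal standard, LC-MS/MS (C8, positive ESI, SRM); calibration 5–15,000 ng/ml. Noncompartmental analysis of mean concentrations; AUC to last quantifiable point by linear trapezoidal rule.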
# [2] = tested on: Enterococcus faecalis; experiment: Antibacterial activity against Enterococcus faecalis; format: functional
# How it was run: (§2)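 Aerobic isolates run by CLSI broth microdilution in cation-adjusted Mueller-Hinton II broth (streptococci plus 2–5% lysed horse blood), about 5 × 10^5 CFU/ml final; 24 h at 35–37°C aerobically; MIC read as lowest concentration without visible growth.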
# [3] = tested on: Streptococcus viridans; experiment: Antibacterial activity against Streptococcus viridans after 24 hrs by broth microdilution method; format: functional
# How it was run: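 CLSI broth microdilution in cation-adjusted Mueller-Hinton II broth, final inoculum about 5 × 10^5 CFU/ml for most strains; streptococci supplemented with 2–5% lysed horse blood, H. influenzae in Haemophilus test medium. Aerobic incubation at 35–37°C for 24 h; MIC = lowest concentration with no visible growth.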
# [4] = AUC (0-24 hrs) in mouse at 20 mg/kg, sc; format: ADME, organism-based; parameters: time < 24 hr, dose 20 mg/kg, route subcutaneous; conditions: plasma; how it was run: as §1
# [5] = tested on: Enterococcus faecium; experiment: Antibacterial activity against Enterococcus faecium; format: functional; how it was run: as §2
# [6] = tested on: Streptococcus pneumoniae; experiment: Antibacterial activity against Streptococcus pneumoniae by agar dilution method; format: functional
# [7] = tested on: Streptococcus pyogenes; experiment: Antibacterial activity against Streptococcus pyogenes; format: functional; how it was run: as §2
# [8] = tested on: Staphylococcus aureus; experiment: Antibacterial activity against methicillin-susceptible Staphylococcus aureus after 24 hrs by broth microdilution method; format: functional
# How it was run: (§3)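 Broth microdilution per CLSI in cation-adjusted Mueller-Hinton II broth, final inoculum approximately 5 × 10^5 CFU/ml. Plates were incubated aerobically at 35 to 37°C for 24 h. MIC was the lowest concentration giving no visible growth. Reserpine, where used, was at a final concentration of 20 μg/ml.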
# [9] = Plasma half life in mouse at 50 mg/kg, sc; format: ADME, organism-based; parameters: dose 50 mg/kg, route subcutaneous
# [10] = Tmax in mouse at 50 mg/kg, sc; format: ADME, organism-based; parameters: dose 50 mg/kg, route subcutaneous; conditions: in vivo; how it was run: as §1
# [11] = AUC (0-24 hrs) in mouse at 50 mg/kg, sc; format: ADME, organism-based; parameters: time < 24 hr, dose 50 mg/kg, route subcutaneous; conditions: plasma; how it was run: as §1
# [12] = tested on: Staphylococcus aureus; experiment: Antibacterial activity against methicillin-resistant Staphylococcus aureus after 24 hrs by broth microdilution method; format: functional; how it was run: as §3
# [13] = Cmax in mouse at 20 mg/kg, sc; format: ADME, organism-based; parameters: dose 20 mg/kg, route subcutaneous; conditions: in vivo; how it was run: as §1
# [14] = Plasma half life in mouse at 20 mg/kg, sc; format: ADME, organism-based; parameters: dose 20 mg/kg, route subcutaneous
# [15] = Tmax in mouse at 20 mg/kg, sc; format: ADME, organism-based; parameters: dose 20 mg/kg, route subcutaneous; conditions: in vivo; how it was run: as §1
# [16] = tested on: Staphylococcus aureus; experiment: Antibacterial activity against ethidium bromide-resistant Staphylococcus aureus Mu50 after 24 hrs by broth microdilution method; format: functional; conditions: Mu50, 24 h; how it was run: as §3
# [17] = tested on: Staphylococcus aureus; experiment: Effect on cellular viability of methicillin-sensitive Staphylococcus aureus ATCC 29213 by measuring the time required for recovery at 10 times MIC after 1 hr; format: functional
# How it was run: (§4)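 S. aureus in log phase, approximately 2–4 × 10^7 CFU/ml in CAMHB, was exposed to 10× MIC for 1 h at 35 to 37°C with shaking, then diluted 1:1,000 into prewarmed CAMHB. Viable counts were taken hourly for 4 to 8 h. PAE = T − C, the time to a 1-log10 rise, treated versus untreated. Mean of two independent experiments.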
# [18] = tested on: Staphylococcus aureus; experiment: Antibacterial activity against […] Staphylococcus aureus ATCC 29213 after 24 hrs by broth microdilution method; format: functional; conditions: ATCC 29213, 24 h; how it was run: as §3
# [19] = tested on: Staphylococcus aureus; experiment: Antibacterial activity against ethidium bromide-resistant Staphylococcus aureus BSA643 after 24 hrs by broth microdilution method; format: functional; conditions: BSA643, 24 h; how it was run: as §3
# [20] = tested on: Staphylococcus aureus; experiment: Effect on cellular viability of methicillin-resistant Staphylococcus aureus Mu50 at 10 times MIC by measuring the time required for recovery at 10 times MIC after 1 hr; format: functional; how it was run: as §4
# [21] = tested on: Staphylococcus aureus; experiment: microbe, parasite or virus in culture; conditions: Mu50
# [22] = tested on: Staphylococcus aureus; experiment: Antibacterial activity against ethidium bromide-resistant Staphylococcus aureus BSA678 after 24 hrs by broth microdilution method; format: functional; conditions: BSA678, 24 h; how it was run: as §3
# [23] = tested on: Staphylococcus aureus; experiment: Antibacterial activity in CD1 mouse inoculated with methicillin-resistant Staphylococcus aureus ATCC 33591 in thigh assessed as reduction of bacterial population at 10 mg/kg, sc after 24 hrs; format: functional; conditions: route subcutaneous
# How it was run: (§5)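 Female CD-1 mice (19 to 28 g) were made neutropenic with cyclophosphamide 150 mg/kg i.p. at 4 days and 1 day before infection. Each thigh was injected i.m. with 0.1 ml of S. aureus suspension. A single s.c. dose was given 2 h postinfection, in groups of three mice. Thighs were homogenized in PBS and plated on trypticase soy agar overnight at 37°C. CFU/thigh was compared with controls at the time of treatment.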
# [24] = tested on: Staphylococcus aureus; experiment: Antibacterial activity in CD1 mouse inoculated with methicillin-resistant Staphylococcus aureus ATCC 33591 in thigh assessed as reduction of bacterial population at 10 mg/kg, sc after 8 hrs; format: functional; conditions: route subcutaneous; how it was run: as §5
# [25] = tested on: Staphylococcus aureus; experiment: Antibacterial activity in CD1 mouse inoculated with methicillin-resistant Staphylococcus aureus ATCC 33591 in thigh assessed as reduction of bacterial population at 10 mg/kg, sc after 4 hrs; format: functional; conditions: route subcutaneous; how it was run: as §5
# [26] = tested on: Staphylococcus aureus; experiment: Antibacterial activity in CD1 mouse inoculated with methicillin-resistant Staphylococcus aureus ATCC 33591 in thigh assessed as reduction of bacterial population at 10 mg/kg, sc after 6 hrs; format: functional; conditions: route subcutaneous; how it was run: as §5
# [27] = tested on: Staphylococcus aureus; experiment: Antibacterial activity in CD1 mouse inoculated with methicillin-sensitive Staphylococcus aureus ATCC 13709 in thigh assessed as reduction of CFU/thigh at 10 mg/kg, sc after 4 hrs; format: functional; conditions: route subcutaneous; how it was run: as §5
# [28] = tested on: Staphylococcus aureus; experiment: Antibacterial activity in CD1 mouse inoculated with methicillin-sensitive Staphylococcus aureus ATCC 13709 in thigh assessed as reduction of bacterial population at 10 mg/kg, sc after 24 hrs; format: functional; conditions: route subcutaneous; how it was run: as §5
smiles,measurement,setting,value
"CC(=O)NCC1CN(c2ccc(N3CCOCC3)c(F)c2)C(=O)O1 (single isomer, unassigned) [LINEZOLID]",Cmax,[1],25500 ng/mL
same,MIC50,[2],2 µg/mL
same,MIC90,[2],> 16 µg/mL
same,MIC50,[3],1 µg/mL
same,MIC90,[3],1 µg/mL
same,AUC(0-t) at 24 h,[4],29100 ng·h/mL
same,MIC50,[5],2 µg/mL
same,MIC90,[5],2 µg/mL
same,MIC50,[6],1 µg/mL
same,MIC90,[6],1 µg/mL
same,MIC50,[7],1 µg/mL
same,MIC90,[7],1 µg/mL
same,MIC50,[8],2 µg/mL
same,MIC90,[8],2 µg/mL
same,half-life,[9],2.18 h
same,Tmax,[10],1 h
same,AUC(0-t) at 24 h,[11],112000 ng·h/mL
same,MIC50,[12],2 µg/mL
same,MIC90,[12],2 µg/mL
same,Cmax,[13],12200 ng/mL
same,half-life,[14],1.17 h
same,Tmax,[15],0.5 h
COc1c(N2C[C@@H]3CCCN[C@@H]3C2)c(F)cc2c(=O)c(C(=O)O)cn(C3CC3)c12 [MOXIFLOXACIN],MIC,[16],4 µg/mL
same,Post anitbiotic effect,[17],1.6 h
same,MIC,[18],0.06 µg/mL
same,MIC,[19],16 µg/mL
same,Post anitbiotic effect,[20],1.5 h
same,MIC,[21],64 µg/mL
same,MIC,[22],> 64 µg/mL
CN[C@H](CC(C)C)C(=O)N[C@H]1C(=O)N[C@@H](CC(N)=O)C(=O)N[C@H]2C(=O)N[C@H]3C(=O)N[C@H](C(=O)N[C@H](C(=O)O)c4cc(O)cc(O)c4-c4cc3ccc4O)[C@H](O)c3ccc(c(Cl)c3)Oc3cc2cc(c3O[C@@H]2O[C@H](CO)[C@@H](O)[C@H](O)[C@H]2O[C@H]2C[C@](C)(N)[C@H](O)[C@H](C)O2)Oc2ccc(cc2Cl)[C@H]1O [VANCOMYCIN],CFU/ml,[23],0.31
same,MIC50,[2],2 µg/mL
same,MIC90,[2],> 32 µg/mL
same,MIC50,[3],0.5 µg/mL
same,MIC90,[3],1 µg/mL
same,CFU/ml,[24],0.58
same,MIC50,[5],> 32 µg/mL
same,MIC90,[5],> 32 µg/mL
same,CFU/ml,[25],0.32
same,MIC50,[6],0.5 µg/mL
same,MIC90,[6],0.5 µg/mL
same,MIC50,[8],1 µg/mL
same,MIC90,[8],2 µg/mL
same,CFU/ml,[26],0.49
same,MIC50,[12],1 µg/mL
same,MIC90,[12],8 µg/mL
same,CFU/ml,[27],0.31
same,CFU/ml,[28],1.37
